Data as given in ChEMBL document CHEMBL1671769, “Tissue penetration and pharmacokinetics of tigecycline in diabetic patients with chronic wound infections described by using in vivo microdialysis” (Antimicrob Agents Chemother, 2010).
In brackets after ≈: the same amount, converted by molar mass.

Legend:
[1] = Tmax in plasma of diabetic patient with chronic wound infection at […], iv loading dose followed by […], iv BID for 2 to 3 doses by microdialysis; type: ADME, organism-based; conditions: human
How it was run: (§1)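 Eight adult diabetic patients; IV 100 mg loading dose over 1 h via peripheral vein, then 50 mg over 1 h every 12 h for 2–3 further doses. Heparinized venous blood from contralateral arm at 0–12 h over a steady-state interval; plasma stored −80°C; HPLC (linear 0.05–5 μg/ml). Noncompartmental analysis: Cmax by inspection, log-linear trapezoidal AUC0-24, t1/2 = 0.693/λz (≥3 terminal points), […].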

[2] = Drug recovery in thigh interstitial fluid of diabetic patient with chronic wound infection at […], iv loading dose followed by […], iv BID for 2 to 3 doses by microdialysis; type: ADME, organism-based; conditions: human, in vivo
How it was run: (§2)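 In vivo recovery by retrodialysis for each catheter after the final sampling. Perfusate was lactated Ringer's containing 500 μg/ml drug, perfused for 1 h at 2 μl/min. Recovery = 100 − (100 × Cdialysate/Cperfusate), measured by HPLC.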

[3] = Cmax in wound interstitial fluid of diabetic patient with chronic wound infection at […], iv loading dose followed by […], iv BID for […] by microdialysis; type: ADME, organism-based; parameters: route intravenous; conditions: human
How it was run: (§3)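 Subcutaneous microdialysis probes (30 mm membrane, 20 kDa cutoff) placed before dosing, one within 10 cm of wound margin and one in uninfected thigh of the same limb. Patients given IV 100 mg load then 50 mg q12h.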

Plasma [4] = assay: fCmax in plasma of diabetic patient with chronic wound infection at […], iv loading dose followed by […], iv BID for 2 to 3 doses by microdialysis; type: ADME, organism-based; conditions: human, in vivo
How it was run: (§4)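 Steady-state plasma after IV 100 mg loading then 50 mg every 12 h (1-h infusions) in diabetic patients. Total HPLC plasma levels converted to free using a polynomial fitted to ultrafiltration-derived percent unbound versus plasma concentration (y = y0 + a/x + b/x² + c/x³). Free-drug profiles analysed noncompartmentally; Cmax by visual inspection.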

Plasma [5] = assay: Clearance at steady state in plasma of diabetic patient with chronic wound infection at […], iv loading dose followed by […], iv BID for 2 to 3 doses by microdialysis; type: ADME, organism-based; conditions: human, in vivo; how it was run: as §1
[6] = fTmax in plasma of diabetic patient with chronic wound infection at […], iv loading dose followed by […], iv BID for 2 to 3 doses by microdialysis; type: ADME, organism-based; conditions: human; how it was run: as §4
[7] = Volume of distribution at steady state in plasma of diabetic patient with chronic wound infection at […], iv loading dose followed by […], iv BID for 2 to 3 doses by microdialysis; type: ADME, organism-based; conditions: human, read-out: Vdss; how it was run: as §1
[8] = fAUC (0 to 24 hrs) to MIC for Staphylococcus aureus infected in thigh of ICR mouse; type: functional, Thigh muscle
[9] = AUC (0 to 24 hrs) in thigh interstitial fluid of diabetic patient with chronic wound infection at […], iv loading dose followed by […], iv BID for […] by microdialysis; type: ADME, organism-based; parameters: time < 24 hr, route intravenous; conditions: human; how it was run: as §3
[10] = Drug penetration in blister fluid of healthy human at […], iv loading dose followed by […], iv BID for 2 to 3 doses by microdialysis; type: ADME, organism-based; conditions: in vivo
[11] = Drug penetration in wound interstitial fluid of diabetic patient with chronic wound infection at […], iv loading dose followed by […], iv BID for […] by microdialysis; type: ADME, organism-based; conditions: human, in vivo
How it was run: (§5)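 Tissue penetration is interstitial AUC0-24 (wound or thigh, microdialysis, recovery-corrected) divided by free plasma AUC0-24 × 100. Free plasma values come from the protein-binding polynomial applied to total concentrations. Sampling over a 12-h steady-state interval after IV 100 mg load then 50 mg q12h. Sites were compared by t test or Mann-Whitney.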

[12] = Terminal half life in wound interstitial fluid of diabetic patient with chronic wound infection at […], iv loading dose followed by […], iv BID for […] by microdialysis; type: ADME, organism-based; conditions: human; how it was run: as §3
[13] = Ratio of fAUC (0 to 24 hrs) in plasma of diabetic patient with chronic wound infection to MIC for methicillin-resistant Staphylococcus aureus; type: functional
How it was run: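 Same patients and IV regimen (100 mg load, then 50 mg q12h). Total plasma levels measured by HPLC over the 12-h steady-state interval were converted to free drug using a polynomial fit of ultrafiltration protein binding, measured in triplicate at 1, 6 and 12 h.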

[14] = Cmax in thigh interstitial fluid of diabetic patient with chronic wound infection at […], iv loading dose followed by […], iv BID for […] by microdialysis; type: ADME, organism-based; parameters: route intravenous; conditions: human; how it was run: as §3
[15] = Ratio of AUC (0 to 24 hrs) in thigh interstitial fluid of diabetic patient with chronic wound infection to MIC for methicillin-resistant Staphylococcus aureus; type: functional, Thigh muscle
[16] = Drug penetration in thigh interstitial fluid of diabetic patient with chronic wound infection at […], iv BID for […] by microdialysis; type: ADME, organism-based; conditions: human, in vivo; how it was run: as §5
[17] = Terminal half life in plasma of diabetic patient with chronic wound infection at […], iv loading dose followed by […], iv BID for 2 to 3 doses by microdialysis; type: ADME, organism-based; conditions: human; how it was run: as §1
[18] = Tmax in wound interstitial fluid of diabetic patient with chronic wound infection at […], iv loading dose followed by […], iv BID for […] by microdialysis; type: ADME, organism-based; conditions: human; how it was run: as §3
Staphylococcus aureus = assay: Antimicrobial activity against methicillin-resistant Staphylococcus aureus by CLSI method; type: functional
[19] = Terminal half life in thigh interstitial fluid of diabetic patient with chronic wound infection at […], iv loading dose followed by […], iv BID for […] by microdialysis; type: ADME, organism-based; conditions: human; how it was run: as §3
[20] = Drug recovery in wound interstitial fluid of diabetic patient with chronic wound infection at […], iv loading dose followed by […], iv BID for 2 to 3 doses by microdialysis; type: ADME, organism-based; conditions: human, in vivo; how it was run: as §2
Plasma [21] = assay: AUC (0 to 24 hrs) in plasma of diabetic patient with chronic wound infection at […], iv loading dose followed by […], iv BID for 2 to 3 doses by microdialysis; type: ADME, organism-based; parameters: time < 24 hr, route intravenous; conditions: human, in vivo; how it was run: as §1
[22] = Ratio of AUC (0 to 24 hrs) in patient with complicated skin and skin structure infections to MIC for Staphylococcus aureus; type: functional
[23] = Ratio of AUC (0 to 24 hrs) in plasma diabetic patient with chronic wound infection to MIC for methicillin-resistant Staphylococcus aureus; type: functional
How it was run: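 Eight adult diabetic patients; tigecycline 100 mg IV over 1 h, then 50 mg over 1 h every 12 h for 2–3 more doses. Venous plasma was sampled over the 12-h steady-state interval and total drug measured by HPLC.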

[24] = Tmax in thigh interstitial fluid of diabetic patient with chronic wound infection at […], iv loading dose followed by […], iv BID for […] by microdialysis; type: ADME, organism-based; conditions: human; how it was run: as §3
[25] = Cmax in plasma of diabetic patient with chronic wound infection at […], iv loading dose followed by […], iv BID for 2 to 3 doses by microdialysis; type: ADME, organism-based; parameters: route intravenous; conditions: human; how it was run: as §1
[26] = AUC (0 to 24 hrs) in wound interstitial fluid of diabetic patient with chronic wound infection at […], iv loading dose followed by […], iv BID for […] by microdialysis; type: ADME, organism-based; parameters: time < 24 hr, route intravenous; conditions: human; how it was run: as §3

CN(C)c1cc(NC(=O)CNC(C)(C)C)c(O)c2c1C[C@H]1C[C@H]3[C@H](N(C)C)C(O)=C(C(N)=O)C(=O)[C@@]3(O)C(O)=C1C2=O [TIGECYCLINE]
Tmax [1]: 1.13 h
Activity [2]: 53.48%
Cmax [3]: 160 ng/mL
Cmax_unbound (Plasma [4]): 160 ng/mL
CLss (Plasma [5]): 4.67 mL/min/kg
Tmax [6]: 1.13 h
Vd [7]: 3.95 L/kg
fAUC/MIC [8]: 5.7
AUC at 24 h [9]: 2520 ng·h/mL
Drug uptake [10]: 74%
Drug uptake [11]: 100%
half-life [12]: 24.9 h
RatioAUC/MIC [13]: 22.1
Cmax [14]: 180 ng/mL
RatioAUC/MIC [15]: 21
Drug uptake [16]: 98.94%
half-life [17]: 9.73 h
Tmax [18]: 4.38 h
MIC90 (Staphylococcus aureus): 0.12 µg/mL (≈ 0.205 µM)
half-life [19]: 16 h
Activity [20]: 57.03%
AUC (Plasma [21]): 3990 ng·h/mL
RatioAUC/MIC [22]: 17.9
RatioAUC/MIC [23]: 33.25
Tmax [24]: 3.38 h
Cmax [25]: 420 ng/mL
AUC at 24 h [26]: 2600 ng·h/mL
